Our source for the AD50, Ki and Activity values is ChEMBL document CHEMBL1143907, “Synthesis, nicotinic acetylcholine receptor binding, and pharmacological properties of 3'-(substituted phenyl)deschloroepibatidine analogs” (Bioorg Med Chem, 2008).

The test system of test [1] is Mus musculus. The test can be described thus: Inhibition of nicotine-induced antinociception in sc dosed acute pain mouse model by tail flick method. The class given is functional. Background: Hot-plate and tail-flick tests time the reaction to a heat stimulus.
In test [2] the target is Neuronal acetylcholine receptor; alpha4/beta2 (Rattus norvegicus, UniProt P09483+P12390). Description: Displacement of [3H]epibatidine from alpha-4-beta-2 nAChR in rat cerebral cortex. Format: tissue-based. For orientation: Loss of bound radioactivity is the signal in a displacement assay; it reports binding, not function.
Test [3] has as its system Mus musculus. The test can be described thus: Antinociceptive activity in acute pain mouse model at 10 mg/kg, sc by hot plate method. Format: functional. The conditions noted are these: route subcutaneous. In a few lines: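 Mice were placed in a 10-cm glass cylinder on a hot plate held at 55.0 °C. Two control latencies, at least 10 min apart, were taken per mouse (normal 8–12 s). The endpoint was a jump or paw lick, and animals were tested 5 min after sc injection. Response was expressed as %MPE from test, control and maximum latencies. ED50 values are given with confidence limits, or as percent effect at a dose.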

The subject of test [4] is Mus musculus. Description: Effect on rectal temperature in mouse at 500 […], sc. The conditions noted are these: route subcutaneous. Format: functional. In a few lines: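 Rectal temperature was read with a thermistor probe inserted 24 mm, just before and at several times after sc saline or analog. The pre/post difference was calculated per mouse. Laboratory ambient temperature was 21–24 °C.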

Test [5] relates to Mus musculus. The test can be described thus: Inhibition of nicotine-induced antinociception in sc dosed acute pain mouse model by hot plate method. Format: functional.

Sequence of Neuronal acetylcholine receptor; alpha4/beta2 (P09483 whole entry): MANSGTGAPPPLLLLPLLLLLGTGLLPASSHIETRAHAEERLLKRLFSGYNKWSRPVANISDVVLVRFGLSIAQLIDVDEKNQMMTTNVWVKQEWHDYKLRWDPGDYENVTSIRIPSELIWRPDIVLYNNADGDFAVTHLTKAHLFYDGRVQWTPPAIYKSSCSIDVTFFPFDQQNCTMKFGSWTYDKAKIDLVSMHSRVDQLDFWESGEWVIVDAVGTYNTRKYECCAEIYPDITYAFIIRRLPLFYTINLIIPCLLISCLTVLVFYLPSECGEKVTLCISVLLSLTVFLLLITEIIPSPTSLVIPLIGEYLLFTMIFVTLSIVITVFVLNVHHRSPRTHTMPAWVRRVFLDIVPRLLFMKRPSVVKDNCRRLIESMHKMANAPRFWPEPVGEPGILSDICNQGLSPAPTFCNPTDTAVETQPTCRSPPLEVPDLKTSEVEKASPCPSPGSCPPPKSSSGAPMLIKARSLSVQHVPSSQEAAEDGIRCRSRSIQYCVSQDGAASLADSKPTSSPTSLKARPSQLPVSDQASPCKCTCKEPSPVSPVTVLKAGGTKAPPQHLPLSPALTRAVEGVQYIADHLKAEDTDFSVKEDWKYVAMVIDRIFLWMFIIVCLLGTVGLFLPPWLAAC
Sequence of Neuronal acetylcholine receptor; alpha4/beta2 (P12390 whole entry): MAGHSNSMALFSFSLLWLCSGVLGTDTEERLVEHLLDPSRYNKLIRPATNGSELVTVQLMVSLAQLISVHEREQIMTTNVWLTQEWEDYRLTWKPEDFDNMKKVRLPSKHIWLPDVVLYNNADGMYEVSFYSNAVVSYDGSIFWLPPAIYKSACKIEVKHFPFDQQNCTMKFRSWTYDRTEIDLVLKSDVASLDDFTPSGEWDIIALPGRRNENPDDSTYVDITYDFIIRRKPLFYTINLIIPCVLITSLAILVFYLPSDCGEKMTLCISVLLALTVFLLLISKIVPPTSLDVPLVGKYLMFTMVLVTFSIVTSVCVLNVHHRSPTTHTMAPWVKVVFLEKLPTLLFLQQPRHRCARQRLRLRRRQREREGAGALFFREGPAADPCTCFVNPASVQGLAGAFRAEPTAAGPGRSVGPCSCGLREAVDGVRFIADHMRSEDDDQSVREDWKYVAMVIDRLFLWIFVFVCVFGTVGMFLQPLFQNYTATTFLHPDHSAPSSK

What is called Ki is a dissociation constant, usually derived from enzyme kinetics or from competition with a known ligand. Higher therefore signals lower affinity. In the case of `Cl.O=[N+]([O-])c1cccc(-c2cc(C3CC4CCC3N4)cnc2F)c1` (racemic), the AD50 in the test on Mus musculus [1] stood at 0.0002 mg/kg; with Mus musculus [5], 0.13 mg/kg. Besides, in test [2], the Ki is 0.053 nM. The Activity in the test with Mus musculus [3] came to 20%; in the test on Mus musculus [4] it was 5%.
